# M1 ag: human M1 muscarinic receptor agonism. P11229. actives 0.33% (n = 360,000). CHO-K1 hM1, Fluo-8 calcium fluorescence, agonist mode; 0% DMSO, 100% acetylcholine EC100. AID 588814. activation, % at 3 µM;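 active = activation above the run's mean compound activation plus 3 SD, cut at about 16% in these data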;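 also: peak over basal fluorescence ratio within a 140 s kinetic read after compound addition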
# Target sequence (P11229 whole entry, looked up): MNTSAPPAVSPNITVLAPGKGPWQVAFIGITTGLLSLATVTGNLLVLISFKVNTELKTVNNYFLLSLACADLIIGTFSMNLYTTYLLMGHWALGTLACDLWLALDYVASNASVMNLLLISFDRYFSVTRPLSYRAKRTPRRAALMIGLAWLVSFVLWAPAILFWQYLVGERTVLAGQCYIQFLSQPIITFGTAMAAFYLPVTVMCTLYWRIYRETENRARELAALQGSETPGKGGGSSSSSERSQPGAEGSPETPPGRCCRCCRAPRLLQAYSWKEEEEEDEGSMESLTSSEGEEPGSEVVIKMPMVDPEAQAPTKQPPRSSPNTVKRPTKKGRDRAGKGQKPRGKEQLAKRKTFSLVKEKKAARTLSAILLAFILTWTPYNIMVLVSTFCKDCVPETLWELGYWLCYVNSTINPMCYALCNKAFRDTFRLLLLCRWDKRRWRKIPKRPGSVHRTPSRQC
# TAAR1 antag: human TAAR1 antagonism; CHO RD-HGA16 TAAR1, Fluo-8 calcium fluorescence, antagonist; Q96RJ0; inhibition, % at 3 µM; actives 1.5% (n = 360,000); AID 624466;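 active = inhibition above a per-plate cutoff, the mean inhibition of test compounds on that plate plus 3 SD, cut at about 49% in these data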;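 also: 0% = DMSO plus EC80 beta-PEA response and 100% = DMSO alone without agonist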
#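 Test system: RD-HGA16 CHO cells with stable hTAAR1 and Gα16 / Probe or stimulus: EC80 β-phenethylamine stimulus / Times: seeding 17-24 h prior, 75-min 37 °C, 30-min RT dye loading / Detection: Fluo-8 calcium-sensitive fluorescence / Read-out basis: % inhibition scaled between DMSO and EC80 PEA controls / Repeats: singlicate, one well per test compound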
# CHRM1 PAM: human CHRM1 positive allosteric modulation. CHO-K1 hM1, Fluo-8 calcium fluorescence, ACh EC20; 0% = ACh EC20, 100% = maximal ACh. activation, % at 3 µM. P11229. AID 588819. actives 0.088% (n = 360,000); in the data active = activation above about 19%, passing the limit was not always enough
# TAAR1 agonist: agonists of human TAAR1 | Q96RJ0 | actives 0.99% (n = 360,000) | activation, % at 3 µM | AID 624467 | CHO RD-HGA16 TAAR1, Fluo-8 calcium fluorescence; vehicle wells 0%, saturating PEA agonist 100%;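 active = activation above the mean activation of all test compounds in the run plus 3 SD, cut at about 38% in these data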
#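 Signal – calcium-sensitive Fluo-8 signal, excitation 470-495, emission 515-575 nm · System – RD-HGA16 (CHO) cells co-expressing Gα16 and hTAAR1 · Incubation – 17-24 h seeding, 75 min 37 °C dye, 30 min RT · Compound dosing – 3 µM single concentration · Repeats – no replicates (n 1)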
# M1 antag: human CHRM1 antagonism | inhibition, % at 3 µM | P11229 | AID 588852 | CHO-K1 hM1, Fluo-8 calcium fluorescence, ACh EC80 antagonist | actives 1.3% (n = 360,000);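 active = percent inhibition above its own plate's cutoff, namely the mean of that plate's compound wells plus 3 SD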;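 also: peak over basal fluorescence ratio during 140 s after agonist addition; 0% = ACh EC80 plus DMSO and 100% = DMSO alone without agonist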
# TAAR1 ag conf: confirmation of human TAAR1 agonists | shares compounds with TAAR1 agonist | CHO RD-HGA16 TAAR1, Fluo-8 calcium fluorescence; scaled: DMSO 0%, maximal phenethylamine 100% | activation, % at 3 µM | actives 82% (n = 2,400) | AID 651783;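 active = activation above a cutoff set at the run's mean compound activation plus 3 SD, cut at about 39% in these data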
# Ga16 nonsel ag: nonselective agonist in parental cells, TAAR1 agonist counter-screen; shares compounds with TAAR1 agonist; CHO-Ga16 parental, Fluo-8 calcium fluorescence; normalized to maximal ATP response, DMSO zero; actives 50% (n = 2,400); activation, % at 3 µM; AID 651787;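 active = activation above the run cutoff, the mean activation over all tested wells plus 3 SD, cut at about 12% in these data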;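 also: 0% = DMSO wells and 100% = maximal ATP response on the peak over basal ratio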
# TAAR1 desensitize: human TAAR1 agonist that also desensitizes the receptor; CHO RD-HGA16 hTAAR1, Fluo-8 calcium, beta-PEA response inhibition; inhibition, % at 3 µM; actives 46% (n = 2,400); shares compounds with TAAR1 agonist;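 active = inhibition above the run cutoff, the mean inhibition of all test compounds plus 3 SD, cut at about 49% in these data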;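 also: beta-PEA stimulus applied at its EC80; loss of beta-PEA calcium signal after compound pretreatment read as receptor desensitization; 0% = DMSO with beta-PEA at EC80 and 100% = DMSO alone without agonist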
# Ga16 antag count: nonselective Ga16 antagonism, counter-screen; actives 39% (n = 2,400); inhibition, % at 3 µM; shares compounds with TAAR1 agonist; CHO-Ga16 ATP-induced calcium, Fluo-8 fluorescence;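 active = inhibition above the plate's mean compound inhibition plus 3 SD, computed per plate, cut at about 22% in these data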;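 also: 0% = EC80 ATP with DMSO and 100% = DMSO wells without ATP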
# Active calls of the source: *; . = no result given. Shown are actives, neighbours in structure and some others; about 3.4% of the full set was active somewhere.
SMILES,M1 ag,TAAR1 antag,CHRM1 PAM,TAAR1 agonist,M1 antag,TAAR1 ag conf,Ga16 nonsel ag,TAAR1 desensitize,Ga16 antag count
CC(NCC(O)COCCC12CC3CC(CC(C3)C1)C2)c1ccccc1 (stereo unspecified),1,87*,6,84*,8,70*,42*,77*,64*
O=C(CCc1nc(-c2ccccc2Cl)no1)NCCc1ccccc1,-6,-9,7,58*,-10,68*,2,43,11
O=C(c1ccccc1)N1CCC(c2nc(-c3ccc(S(=O)(=O)NCC4CCCO4)cc3)no2)CC1 (stereo unspecified),0,33,-5,43*,7,10,10,16,27*
O=C(CCCCCn1c(=S)[nH]c2ccc(N3CCOCC3)cc2c1=O)NCCc1ccccc1,-7,22,0,55*,-4,70*,3,42,10
CCOC(=O)/C(=C\C=C1/Sc2cc(OCC)c(OCC)cc2N1CC)C(C)=O,44*,62*,-15,121*,24,167*,225*,80*,86*
COc1ccc(C(=O)Nc2ccc(OCC(F)(F)C(F)F)c(C(F)(F)F)c2)cc1OC,-3,30,1,6,-18,.,.,.,.
C=C1C(C(=O)Nc2ccc(OCC)cc2)C1C(=O)Nc1ccc(OCC)cc1 (stereo unspecified),-4,0,-1,5,8,.,.,.,.
O=C(CSc1nc2scc(-c3ccccc3)c2c(=O)[nH]1)NCCc1ccccc1,0,23,15,64*,-24,64*,9,33,15
CC(=O)Nc1ccc(C(=O)OCC(=O)N2CCCC2)cc1,-1,-5,12,3,-15,.,.,.,.
CCOc1ccc(OCc2ccc(C(=O)N3N=C(C(F)F)CC3(O)C(F)F)o2)cc1 (stereo unspecified),-7,4,-6,3,9,.,.,.,.
COc1cc(C(=O)NN=C2c3ccccc3-c3ccccc32)cc(OC)c1OC,.,9,.,4,.,.,.,.,.
O=C(Nc1ccc(Cl)cc1)N(Cc1nc2ccccc2c(=O)[nH]1)Cc1cccs1,-6,33,1,15,-1,.,.,.,.
COc1ccc(CNC(=O)c2sc(=O)n(Cc3ccccc3C)c2C)cc1,34*,70*,-7,106*,7,122*,82*,85*,54*
COc1ccc(C(=O)NC(=S)NNC(=O)c2ccc(C)cc2)cc1,87*,106*,-21,170*,31,157*,124*,105*,70*
O=C(COc1ccc2ccccc2c1Br)Nc1cccnc1,2,-14,-6,8,3,.,.,.,.
O=C(NCCCc1ccccc1)c1cccc(NC(=O)c2ccccc2)c1,-2,29,-5,6,-3,.,.,.,.
COC(=O)C1=C(C)N(Cc2cccc(C(F)(F)F)c2)C(=NCc2ccc3c(c2)OCO3)NC1c1cccc(F)c1 (stereo unspecified),.,58*,.,65*,.,58*,20*,68*,43*
Cc1ccc(-c2ccc(CN3C(C(C)C)C(=O)N(Cc4cn(CCC5OCCO5)nn4)CCS3(=O)=O)cc2)c(C)c1 (stereo unspecified),-5,14,7,1,-3,.,.,.,.
Oc1c(C(c2ccc(F)cc2)N2CCc3ccccc3C2)sc2ncnn12 (stereo unspecified),-5,.,0,.,-8,.,7,.,13
COc1ccc(NC(=O)NN2CCN(C)CC2)cc1OC,-1,-4,7,2,-8,.,.,.,.
O=C(NCC1CCN(C(=O)C(=O)c2cccs2)CC1)c1ccc2c(c1)OCO2,.,-10,.,0,.,.,.,.,.
Cc1c(CN2CCCC(C)C2)c(O)n(CCO)c(=O)c1C#N (stereo unspecified),-5,.,8,.,-8,.,1,.,8
COC(=O)[C@@H](NC(=O)NCc1cccs1)C(C)C,-4,3,2,10,-3,.,.,.,.
COC(=O)NC1c2ccccc2Oc2ccc(C)cc21 (stereo unspecified),-5,38,17,43*,-15,83*,38*,76*,34*
Cc1ccc(CNC(=O)/C=C/[C@H]2O[C@@H](n3cc(C)c(=O)[nH]c3=O)C[C@@H]2O)o1,-2,-23,1,1,-23,.,.,.,.
SMILES,M1 ag,TAAR1 antag,CHRM1 PAM,TAAR1 agonist,M1 antag,TAAR1 ag conf,Ga16 nonsel ag,TAAR1 desensitize,Ga16 antag count
O=C1[C@@H](c2ccccc2)CC[C@@H]2C=CC[C@H]3CCN1[C@@H]32,.,0,.,0,.,.,.,.,.
C=CCN=C1NC(c2cccc(Cl)c2)C(C(=O)OC)=C(C)N1Cc1cccc(C(F)(F)F)c1 (stereo unspecified),.,81*,.,67*,.,36,27*,56*,51*
O=C(Nc1ccc(N2CCN(C(=O)c3cccs3)CC2)c(Cl)c1)c1ccco1,-3,4,-17,13,11,.,.,.,.
COC(=O)c1ccc(COc2ccc(-c3nn[nH]n3)cc2)cc1,3,17,-3,51*,7,16,11,10,7
Nc1nc2c(-c3ccc([N+](=O)[O-])cc3)nnn2c2ccccc12,.,6,.,0,.,.,.,.,.
CN1CCN(C(=O)c2ccc(Cc3cn(C)c4ccccc34)nc2)CC1,-4,-8,-1,4,-5,.,.,.,.
O=C(C1=C(O)C(=O)N(CCc2ccccc2)C1c1ccncc1)c1cc2ccccc2o1 (stereo unspecified),-5,2,2,44*,2,54*,1,1,4
CC1(Cc2ccc(Cl)c(Cl)c2)C(=O)Nc2c(Cl)ccc(Cl)c21 (stereo unspecified),2,21,13,23,-16,.,.,.,.
O=C(NC1CCCCC1)c1cccc2c1C(=O)c1ccc(N3CCC(Cc4ccccc4)CC3)cc1S2(=O)=O,6,61*,-7,52*,12,30,29*,33,38*
CN(C)c1ccc(-c2csc(C(O)c3ccc(F)cc3)n2)cc1 (stereo unspecified),18*,91*,-22,77*,5,90*,59*,98*,73*
CN(CCNC(=O)c1ccc(CS(=O)(=O)c2c(Cl)cccc2Cl)o1)CCc1ccccc1,-5,-17,6,44*,-11,55*,5,8,7
CCCCOCCCNC(=O)C[C@H]1C[C@@]2(C(=O)OC)C(=C[C@H](C(C)C)O[C@@H]2C2CC2)N(Cc2ccccc2)C1=O,.,-9,.,-1,.,.,.,.,.
Cc1nc(C(N)=O)c(N)n1CCc1ccccc1,2,72*,20,98*,-8,70*,1,48,5
